Results from ChEMBL document CHEMBL3992509, “Discovery of a Highly Potent, Selective, and Metabolically Stable Inhibitor of Receptor-Interacting Protein 1 (RIP1) for the Treatment of Systemic Inflammatory Response Syndrome” (J Med Chem, 2017).
Activity calls are given as the source filed them. No cut-off for these calls is given here.

What was measured:
[1] = Half life in human liver microsomes in presence of NADPH by LC-MS/MS analysis; assay type: ADME, microsome
Mus musculus [2] = test: Protection against TNFalpha-induced multiorgan damage in C57BL/6J mouse assessed as inhibition of TNFalpha-induced increase in IL-6 level at 6 mg/kg, ip administered as single dose 17 mins before TNFalpha injection measured 12 hrs post TNFalpha injection; assay type: functional, organism-based
Method in brief: (§1)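 C57BL/6 mice given mTNFα IV, then a single 6 mg/kg IP compound dose 17 min before TNFα. Blood taken 12 h after TNFα for mIL-6 and mIL-1β.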

[3] = target: Indoleamine 2,3-dioxygenase 1 (Homo sapiens, UniProt P14902); test: Inhibition of recombinant human IDO expressed in Escherichia coli assessed as reduction in kynurenine production at 200 uM using L-tryptophan as substrate after 3 hrs by methylene blue dye based assay
Sequence of Indoleamine 2,3-dioxygenase 1 (P14902 whole entry): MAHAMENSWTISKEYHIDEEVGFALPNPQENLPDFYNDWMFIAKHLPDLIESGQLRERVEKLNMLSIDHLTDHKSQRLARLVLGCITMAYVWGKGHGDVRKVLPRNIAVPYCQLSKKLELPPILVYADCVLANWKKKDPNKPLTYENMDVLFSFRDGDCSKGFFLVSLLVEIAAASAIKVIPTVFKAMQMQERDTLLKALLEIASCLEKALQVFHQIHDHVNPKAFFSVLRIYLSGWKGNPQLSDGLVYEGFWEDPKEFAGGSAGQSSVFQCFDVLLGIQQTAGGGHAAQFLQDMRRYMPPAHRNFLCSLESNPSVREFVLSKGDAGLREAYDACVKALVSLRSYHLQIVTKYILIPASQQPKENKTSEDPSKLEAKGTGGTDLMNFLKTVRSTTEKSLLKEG
Method in brief: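 Reaction mix: 50 mM MES pH 6.5, 20 mM ascorbate, 2250 U/mL catalase, 10 μM methylene blue, 200 μM L-Trp, 100 nM recombinant IDO, 200 μM compound or DMSO. Incubated 37 °C for 3 h; kynurenine colour read at 321 nm.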

Mus musculus [4] = test: Protection against TNFalpha-induced multiorgan damage in C57BL/6J mouse assessed as inhibition of TNFalpha-induced increase in IL-1beta level at 6 mg/kg, ip administered as single dose 17 mins before TNFalpha injection measured 12 hrs post TNFalpha injection; assay type: functional, organism-based; method in brief: as §1
[5] = target: T1, Receptor-interacting serine/threonine-protein kinase 1 (Homo sapiens, UniProt Q13546); test: Inhibition of recombinant GST-tagged RIP1 (unknown origin) after 4 hrs by ADP-Glo kinase assay
T1 sequence (Q13546 whole entry): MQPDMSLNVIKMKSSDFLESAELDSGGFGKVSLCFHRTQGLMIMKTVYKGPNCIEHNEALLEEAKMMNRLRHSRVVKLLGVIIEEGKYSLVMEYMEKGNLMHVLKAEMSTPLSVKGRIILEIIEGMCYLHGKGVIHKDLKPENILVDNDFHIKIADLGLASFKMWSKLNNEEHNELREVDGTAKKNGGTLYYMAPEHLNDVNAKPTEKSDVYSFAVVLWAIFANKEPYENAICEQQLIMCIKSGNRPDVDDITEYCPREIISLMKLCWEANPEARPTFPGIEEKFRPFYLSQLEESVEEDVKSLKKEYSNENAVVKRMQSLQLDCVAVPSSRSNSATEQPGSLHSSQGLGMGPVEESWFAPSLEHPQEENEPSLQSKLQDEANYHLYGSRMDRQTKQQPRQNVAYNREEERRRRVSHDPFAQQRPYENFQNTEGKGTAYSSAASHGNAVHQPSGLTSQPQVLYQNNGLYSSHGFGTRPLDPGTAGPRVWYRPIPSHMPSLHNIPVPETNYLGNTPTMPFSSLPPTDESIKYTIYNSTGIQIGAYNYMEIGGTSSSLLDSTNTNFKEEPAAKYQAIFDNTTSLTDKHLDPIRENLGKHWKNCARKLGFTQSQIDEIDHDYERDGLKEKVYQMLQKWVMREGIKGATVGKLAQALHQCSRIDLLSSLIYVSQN

Mus musculus [6] = test: Protection against TNFalpha-induced mortality in C57BL/6J mouse assessed as survival rate at 6 mg/kg, ip administered as single dose 17 mins before TNFalpha injection measured every 30 mins up to 60 hrs post TNFalpha injection (reference value: 50%); assay type: functional
[7] = target: Receptor-interacting serine/threonine-protein kinase 3 (Homo sapiens) (UniProt Q9Y572); test: Inhibition of full length recombinant human N-terminal GST-tagged RIP3 expressed in baculovirus infected sf9 cells at 10 uM using MBP as substrate preincubated for 15 mins followed by MBP/ATP mixture addition measured after 90 mins by ADP-Glo kinase assay
Sequence of Receptor-interacting serine/threonine-protein kinase 3 (Homo sapiens) (Q9Y572 whole entry, looked up): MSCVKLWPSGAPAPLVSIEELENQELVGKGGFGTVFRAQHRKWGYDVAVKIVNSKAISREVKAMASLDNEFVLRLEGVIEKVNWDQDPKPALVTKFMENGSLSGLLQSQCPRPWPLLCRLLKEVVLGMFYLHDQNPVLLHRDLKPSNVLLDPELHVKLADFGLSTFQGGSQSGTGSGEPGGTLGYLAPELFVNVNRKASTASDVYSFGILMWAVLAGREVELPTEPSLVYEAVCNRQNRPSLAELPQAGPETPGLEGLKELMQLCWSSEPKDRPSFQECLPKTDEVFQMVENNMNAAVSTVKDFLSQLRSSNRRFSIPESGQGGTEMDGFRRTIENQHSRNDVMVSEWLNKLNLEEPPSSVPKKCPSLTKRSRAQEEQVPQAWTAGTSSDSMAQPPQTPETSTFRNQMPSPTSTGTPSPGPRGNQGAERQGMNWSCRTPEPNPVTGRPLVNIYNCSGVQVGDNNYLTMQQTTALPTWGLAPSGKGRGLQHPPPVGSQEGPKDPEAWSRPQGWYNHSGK

[8] = Half life in mouse liver microsomes in presence of NADPH by LC-MS/MS analysis; assay type: ADME, microsome
[9] = Intrinsic clearance in mouse liver microsomes assessed per mg protein in presence of NADPH by LC-MS/MS analysis; assay type: ADME, microsome; conditions: read-out: CLH
[10] = Intrinsic clearance in human liver microsomes assessed per mg protein in presence of NADPH by LC-MS/MS analysis; assay type: ADME, microsome; conditions: read-out: CLH

SMILES	half-life [1]	half-life [8]	microsomal CLint [9]	microsomal CLint [10]	also measured
CCC(C)(C)C(=O)NC(CO)c1ccccc1 (stereo not drawn)	> 200 min	–	–	–	–
CN1C(=O)C(Cc2c[nH]c3ccccc23)NC1=S (stereo not drawn) [NECROSTATIN]	–	–	–	–	inhibition (Mus musculus [2]): Active; inhibition (INH) [3]: Active; inhibition (Mus musculus [4]): Active; IC50 [5]: 760 nM; survival at 6 mg/kg (Mus musculus [6]): 60%; inhibition [7]: inactive
CCC(C)(C)C(=O)N(O)Cc1ccc(F)cc1	178 min	24.1 min	28.8 µL/min/mg	3.9 µL/min/mg	–
CCC(C)(C)C(=O)N(O)Cc1ccc(F)c(F)c1	107 min	11.3 min	61.4 µL/min/mg	6.5 µL/min/mg	–
CCC(C)(C)C(=O)NC(C)c1ccccc1 (stereo not drawn)	> 200 min	–	–	–	–
CCC(C)(C)C(=O)N(O)Cc1ccc(F)cc1F	198 min	23.2 min	29.9 µL/min/mg	3.5 µL/min/mg	–
CCC(C)(C)C(=O)N(O)Cc1cc(F)c(F)c(F)c1	66 min	7.89 min	87.8 µL/min/mg	10.5 µL/min/mg	–

The next lines start with results.

half-life [1]	half-life [8]	microsomal CLint [9]	microsomal CLint [10]	SMILES	also measured
52.9 min	13.9 min	49.9 µL/min/mg	13.1 µL/min/mg	CCC(C)(C)C(=O)N(O)Cc1ccc(F)c(F)c1F	–
66.6 min	9.21 min	75.3 µL/min/mg	10.4 µL/min/mg	CCC(C)(C)C(=O)N(O)Cc1cc(F)cc(F)c1F	–
> 200 min	–	–	–	CCC(C)(C)C(=O)NCc1ccccc1	–
